We go through seven compounds from ChEMBL document CHEMBL1150393, “Evaluation of radiolabeled (hetero)aromatic analogues of N-(2-diethylaminoethyl)-4-iodobenzamide for imaging and targeted radionuclide therapy of melanoma” (J Med Chem, 2008).

Data set [1] is described as follows: Binding affinity to melanin in water. Also on record: concentration or dose not given beside the values. The note with it: tested as the 125I-labelled form.
Data set [2] can be described thus: Binding affinity to melanin in phosphate buffer solution. The arrangement: concentration or dose not given beside the values. The following applies: tested as the 125I-labelled form.
Data set [3] in a line: Drug excretion in mouse B16-F0 cells bearing C57BL/6 mouse urine at 0.74 to 0.92 MBq, iv after 72 hrs. Type of data set: ADME, organism-based. The following applies: in vivo. Summed up:
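Urine was collected from two B16-F0 tumour-bearing C57BL6 mice for up to 72 h after iv tail-vein injection of the [¹²⁵I]-labelled compound (0.1 µmol). Samples were counted to give cumulative urinary excretion as %ID.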

Data set [4] in a line: Biodistribution in tumor of C57BL/6 mouse bearing mouse B16-F0 cells at 0.74 to 0.92 MBq, iv after 3 hrs. In kind it is ADME, organism-based, Neoplasm. The following applies: in vivo. The gist of the method: (§1)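 [¹²⁵I]-labelled compound given iv by tail vein (0.1 µmol per mouse) to male C57BL6 mice bearing s.c. B16-F0 flank tumours (5 × 10⁵ cells in PBS). Two mice per time point were killed by CO₂, frozen in liquid nitrogen and cut into 40 µm cryosections, eight slices per mouse. Slice radioactivity was read on a multiwire proportional counter, converted to kBq/g and reported as %ID/g.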

Data set [5] can be described thus: Biodistribution in tumor of C57BL/6 mouse bearing mouse B16-F0 cells at 0.74 to 0.92 MBq, iv after 6 hrs. The note with it: in vivo. In kind it is ADME, organism-based, Neoplasm. The gist of the method:
as §1

Data set [6] in a line: Biodistribution in tumor of C57BL/6 mouse bearing mouse B16-F0 cells at 0.74 to 0.92 MBq, iv after 24 hrs. The following applies: in vivo. In kind it is ADME, organism-based, Neoplasm. Summed up:
as §1

Data set [7] in a line: Biodistribution in tumor of C57BL/6 mouse bearing mouse B16-F0 cells at 0.74 to 0.92 MBq, iv after 72 hrs. In kind it is ADME, organism-based, Neoplasm. The note with it: in vivo. Summed up: as §1

With `CCN(CC)CCNC(=O)c1cc2c(I)cccc2s1`, the Activity came to 87.6% in data set [1] and 56.1% in data set [2].

In the case of `CCN(CC)CCNC(=O)c1ccc2cncc(I)c2n1`, the Activity in data set [1] came out at 44.8%; in data set [2], 35.3%.

For `CCN(CC)CCNC(=O)c1cc2cc(I)ccc2[nH]1`, the values for the Activity in data set [1] and in data set [2] were 79.8% and 43.1%, respectively.

As to `CCN(CC)CCNC(=O)c1nc2cc(I)ccc2[nH]1`, the figures for the Activity in data set [1] and in data set [2] were 84.5% and 47.1%, respectively.

Compound `CCN(CC)CCNC(=O)c1ccc(I)cc1` had an Activity in data set [3] of 83.1%. Moreover, the Drug uptake was 9.1 % ID/g in data set [4], 7.7 % ID/g in data set [5], 3.7 % ID/g in data set [6] and 0.8 % ID/g in data set [7].

For `CCN(CC)CCNC(=O)c1c[nH]c2ccc(I)cc2c1=O`, the results for the Activity in data set [1] and in data set [2] were 86.7% and 59%, respectively.

For the compound `CCN(CC)CCNC(=O)c1cc2cc(I)ccc2o1`, the Activity in data set [1] is 87%; in data set [2], 45.2%.
